Test results taken from ChEMBL document CHEMBL3769331, “Discovery of a new selective inhibitor of A Disintegrin And Metalloprotease 10 (ADAM-10) able to reduce the shedding of NKG2D ligands in Hodgkin's lymphoma cell models” (Eur J Med Chem, 2016).

Columns and labels:
[1] = molecular target: T1, Interstitial collagenase (Homo sapiens, UniProt P03956); assay: Inhibition of human MMP-1 using Mca-Lys-Pro-Leu-Gly-Leu-Dap(Dnp)-Ala-Arg-NH2 as substrate after 3 hrs by fluorometric assay
T1 sequence (P03956 whole entry): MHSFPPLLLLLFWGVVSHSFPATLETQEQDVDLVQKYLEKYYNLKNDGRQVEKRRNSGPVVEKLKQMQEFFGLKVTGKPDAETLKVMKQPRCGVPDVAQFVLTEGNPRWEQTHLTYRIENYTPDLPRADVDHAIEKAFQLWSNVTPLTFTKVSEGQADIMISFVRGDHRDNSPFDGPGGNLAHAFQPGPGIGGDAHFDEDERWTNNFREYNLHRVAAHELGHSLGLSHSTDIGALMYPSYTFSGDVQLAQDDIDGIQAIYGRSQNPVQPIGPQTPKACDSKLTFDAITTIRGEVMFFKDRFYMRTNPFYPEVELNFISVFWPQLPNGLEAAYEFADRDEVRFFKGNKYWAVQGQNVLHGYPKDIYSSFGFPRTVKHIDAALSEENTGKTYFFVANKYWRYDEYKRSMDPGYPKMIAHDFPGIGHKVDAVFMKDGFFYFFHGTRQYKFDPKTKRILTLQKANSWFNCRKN
Summary of the method: (§1)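 Pro-MMPs were activated with APMA: MMP-1 2 mM for 2 h, MMP-2 2 mM for 1 h, MMP-9 1 mM for 1 h, all at 37 °C. Final enzyme: MMP-1 2.0 nM, MMP-2 0.56 nM, MMP-9 1.3 nM. Enzyme was preincubated with inhibitor for 3 h at 25 °C in Tris 50 mM pH 7.5, NaCl 150 mM, CaCl2 10 mM, Brij-35 0.05%, DMSO 1%. Substrate final 2 µM. Fluorescence (ex 325/em 400 nm) read every 15 s for 20 min. Duplicates; IC50 from vi/vo = 1/(1+[I]/IC50).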

[2] = molecular target: T2, Disintegrin and metalloproteinase domain-containing protein 10 (Homo sapiens, UniProt O14672); assay: Inhibition of ADAM-10 in human L540 cells assessed as reduction in pervanadate-induced soluble MICB shedding after 24 hrs by ELISA; type: cell-based, L-540
T2 sequence (O14672 whole entry): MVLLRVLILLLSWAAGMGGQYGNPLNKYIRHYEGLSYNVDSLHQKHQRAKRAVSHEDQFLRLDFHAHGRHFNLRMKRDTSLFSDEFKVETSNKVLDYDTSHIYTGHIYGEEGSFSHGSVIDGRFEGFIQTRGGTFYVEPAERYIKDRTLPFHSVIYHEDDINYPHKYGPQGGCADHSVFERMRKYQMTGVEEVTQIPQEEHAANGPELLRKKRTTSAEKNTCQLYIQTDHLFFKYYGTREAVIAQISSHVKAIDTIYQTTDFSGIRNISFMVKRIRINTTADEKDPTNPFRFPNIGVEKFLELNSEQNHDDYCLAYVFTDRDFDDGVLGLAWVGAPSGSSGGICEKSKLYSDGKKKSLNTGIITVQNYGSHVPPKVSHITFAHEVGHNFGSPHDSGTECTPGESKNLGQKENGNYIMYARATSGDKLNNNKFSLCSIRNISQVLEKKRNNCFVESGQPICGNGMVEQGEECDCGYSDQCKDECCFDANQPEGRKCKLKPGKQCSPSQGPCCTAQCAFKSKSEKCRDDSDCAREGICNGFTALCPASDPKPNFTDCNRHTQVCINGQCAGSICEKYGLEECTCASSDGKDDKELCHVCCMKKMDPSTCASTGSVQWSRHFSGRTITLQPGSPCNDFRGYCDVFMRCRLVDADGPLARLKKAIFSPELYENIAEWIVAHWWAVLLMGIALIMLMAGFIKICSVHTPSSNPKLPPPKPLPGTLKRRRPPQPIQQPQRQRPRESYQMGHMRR
Summary of the method: (§2)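 Supernatants taken from HL cultures before and after 24 h inhibitor exposure, 10 to 0.1 µM. 100 µM sodium orthovanadate was activated to pervanadate with 100 µM H2O2 and added for 40 min before harvest. Soluble MIC-B measured by ELISA against a MIC-B/Fc chimera standard curve. The DMSO+pervanadate supernatant was set as 100% shedding. Triplicate wells, 3 independent experiments.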

[3] = molecular target: T2, Disintegrin and metalloproteinase domain-containing protein 10; assay: Inhibition of ADAM-10 in human L428 cells assessed as reduction in pervanadate-induced soluble ULBP3 shedding after 24 hrs by ELISA; type: cell-based, L-428
Summary of the method: (§3)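 Supernatants collected before and after 24 h inhibitor exposure, 10 to 0.1 µM. 100 µM sodium orthovanadate was activated to pervanadate with 100 µM H2O2 and added for 40 min before harvest. Soluble ULBP3 or ALCAM measured by ELISA.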

[4] = molecular target: T2, Disintegrin and metalloproteinase domain-containing protein 10; assay: Inhibition of recombinant human ADAM-10 using Mca-Lys-Pro-Leu-Gly-Leu-Dap(Dnp)-Ala-Arg-NH2 as substrate after 1 hr by fluorometric assay
Summary of the method: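 Recombinant human ADAM-10, final 20 nM, preincubated with inhibitor for 1 h at 37 °C in Tris 25 mM pH 9, ZnCl2 25 µM, Brij-35 0.005%. Substrate final 10 µM. Fluorescence (ex 325/em 400 nm) read every 15 s for 20 min. Duplicates; IC50 from vi/vo = 1/(1+[I]/IC50).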

[5] = molecular target: T3, Disintegrin and metalloproteinase domain-containing protein 17 (Homo sapiens, UniProt P78536); assay: Inhibition of ADAM-17 in human L428 cells assessed as reduction in pervanadate-induced soluble ALCAM shedding after 24 hrs by ELISA; type: cell-based, L-428; summary of the method: as §3
[6] = molecular target: Matrix metalloproteinase-14 (Homo sapiens, UniProt P50281); assay: Inhibition of recombinant human MMP-14 using Mca-Lys-Pro-Leu-Gly-Leu-Dap(Dnp)-Ala-Arg-NH2 as substrate after 3 hrs by fluorometric assay
Summary of the method: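 MMP-14 catalytic domain, final 1.0 nM, preincubated with inhibitor for 3 h at 25 °C in Tris 50 mM pH 7.5, NaCl 150 mM, CaCl2 10 mM, Brij-35 0.05%, DMSO 1%. Substrate final 2 µM. Fluorescence (ex 325/em 400 nm) read every 15 s for 20 min. Duplicates; IC50 from the vi/vo equation.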

[7] = molecular target: T2, Disintegrin and metalloproteinase domain-containing protein 10; assay: Inhibition of ADAM-10 in human KM-H2 cells assessed as reduction in pervanadate-induced soluble ULBP3 shedding after 24 hrs by ELISA; type: cell-based; summary of the method: as §3
[8] = molecular target: T2, Disintegrin and metalloproteinase domain-containing protein 10; assay: Inhibition of ADAM-10 in human L428 cells assessed as reduction in pervanadate-induced soluble MICB shedding after 24 hrs by ELISA; type: cell-based, L-428; summary of the method: as §2
[9] = molecular target: Matrix metalloproteinase-9 (Homo sapiens, UniProt P14780); assay: Inhibition of recombinant human MMP-9 using Mca-Lys-Pro-Leu-Gly-Leu-Dap(Dnp)-Ala-Arg-NH2 as substrate after 3 hrs by fluorometric assay; summary of the method: as §1
[10] = molecular target: T3, Disintegrin and metalloproteinase domain-containing protein 17; assay: Inhibition of recombinant human ADAM-17 using Mca-Lys-Pro-Leu-Gly-Leu-Dap(Dnp)-Ala-Arg-NH2 as substrate after 30 mins by fluorometric assay
Summary of the method: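 Recombinant human ADAM-17, final 5 nM, preincubated with inhibitor for 30 min at 37 °C in Tris 25 mM pH 9, ZnCl2 25 µM, Brij-35 0.005%. Substrate final 2 µM. Fluorescence (ex 325/em 400 nm) read every 15 s for 20 min. Duplicates; IC50 from vi/vo = 1/(1+[I]/IC50).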

[11] = molecular target: T3, Disintegrin and metalloproteinase domain-containing protein 17; assay: Inhibition of ADAM-17 in human KM-H2 cells assessed as reduction in pervanadate-induced soluble ALCAM shedding after 24 hrs by ELISA; type: cell-based; summary of the method: as §3
[12] = molecular target: T2, Disintegrin and metalloproteinase domain-containing protein 10; assay: Inhibition of ADAM-10 in human L540 cells assessed as reduction in pervanadate-induced soluble ULBP3 shedding after 24 hrs by ELISA; type: cell-based, L-540; summary of the method: as §3
[13] = molecular target: 72 kDa type IV collagenase (Homo sapiens, UniProt P08253); assay: Inhibition of recombinant human MMP-2 using Mca-Lys-Pro-Leu-Gly-Leu-Dap(Dnp)-Ala-Arg-NH2 as substrate after 3 hrs by fluorometric assay; summary of the method: as §1
[14] = molecular target: T2, Disintegrin and metalloproteinase domain-containing protein 10; assay: Inhibition of ADAM-10 in human KM-H2 cells assessed as reduction in pervanadate-induced soluble MICB shedding after 24 hrs by ELISA; type: cell-based; summary of the method: as §2
[15] = Cytotoxicity against human KM-H2 cells assessed as cell viability at 10 uM after 72 to 96 hrs by JC-1 staining-based fluorescence assay; conditions: read-out: Activity
Summary of the method: (§4)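 HL cell lines from DSMZ exposed to inhibitor at 10 µM for 72 and 96 h. Viability read as mitochondrial potential by staining with the dual-emission fluorescent probe JC-1.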

[16] = Cytotoxicity against human L428 cells assessed as cell viability at 10 uM after 72 to 96 hrs by JC-1 staining-based fluorescence assay; parameters: species or system L-428; conditions: read-out: Activity; summary of the method: as §4
[17] = Cytotoxicity against human L540 cells assessed as cell viability at 10 uM after 72 to 96 hrs by JC-1 staining-based fluorescence assay; parameters: species or system L-540; conditions: read-out: Activity; summary of the method: as §4

T3 sequence (P78536 whole entry, the tested form may be a part): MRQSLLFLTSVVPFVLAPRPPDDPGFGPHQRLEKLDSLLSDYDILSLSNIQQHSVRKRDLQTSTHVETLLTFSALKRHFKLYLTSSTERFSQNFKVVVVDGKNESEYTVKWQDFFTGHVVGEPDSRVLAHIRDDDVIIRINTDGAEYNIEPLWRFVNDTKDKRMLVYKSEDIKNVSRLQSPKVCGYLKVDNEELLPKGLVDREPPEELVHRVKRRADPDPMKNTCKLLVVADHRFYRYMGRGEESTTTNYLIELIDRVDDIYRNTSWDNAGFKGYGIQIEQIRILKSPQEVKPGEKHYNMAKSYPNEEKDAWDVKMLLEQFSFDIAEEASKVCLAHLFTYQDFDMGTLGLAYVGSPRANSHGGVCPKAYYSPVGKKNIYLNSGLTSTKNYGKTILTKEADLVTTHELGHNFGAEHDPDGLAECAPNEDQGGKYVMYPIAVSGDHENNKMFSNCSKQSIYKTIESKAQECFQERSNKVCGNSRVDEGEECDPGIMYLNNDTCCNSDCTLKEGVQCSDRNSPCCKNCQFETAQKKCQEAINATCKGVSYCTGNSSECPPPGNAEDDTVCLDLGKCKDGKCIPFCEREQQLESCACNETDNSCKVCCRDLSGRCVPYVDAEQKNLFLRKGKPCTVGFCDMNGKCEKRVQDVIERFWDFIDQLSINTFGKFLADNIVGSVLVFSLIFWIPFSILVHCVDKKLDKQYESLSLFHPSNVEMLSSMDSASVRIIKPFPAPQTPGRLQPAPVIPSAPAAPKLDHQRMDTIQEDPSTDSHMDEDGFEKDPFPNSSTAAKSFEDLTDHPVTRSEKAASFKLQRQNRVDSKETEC
72 kDa type IV collagenase, sequence (P08253 whole entry, the tested form may be a part): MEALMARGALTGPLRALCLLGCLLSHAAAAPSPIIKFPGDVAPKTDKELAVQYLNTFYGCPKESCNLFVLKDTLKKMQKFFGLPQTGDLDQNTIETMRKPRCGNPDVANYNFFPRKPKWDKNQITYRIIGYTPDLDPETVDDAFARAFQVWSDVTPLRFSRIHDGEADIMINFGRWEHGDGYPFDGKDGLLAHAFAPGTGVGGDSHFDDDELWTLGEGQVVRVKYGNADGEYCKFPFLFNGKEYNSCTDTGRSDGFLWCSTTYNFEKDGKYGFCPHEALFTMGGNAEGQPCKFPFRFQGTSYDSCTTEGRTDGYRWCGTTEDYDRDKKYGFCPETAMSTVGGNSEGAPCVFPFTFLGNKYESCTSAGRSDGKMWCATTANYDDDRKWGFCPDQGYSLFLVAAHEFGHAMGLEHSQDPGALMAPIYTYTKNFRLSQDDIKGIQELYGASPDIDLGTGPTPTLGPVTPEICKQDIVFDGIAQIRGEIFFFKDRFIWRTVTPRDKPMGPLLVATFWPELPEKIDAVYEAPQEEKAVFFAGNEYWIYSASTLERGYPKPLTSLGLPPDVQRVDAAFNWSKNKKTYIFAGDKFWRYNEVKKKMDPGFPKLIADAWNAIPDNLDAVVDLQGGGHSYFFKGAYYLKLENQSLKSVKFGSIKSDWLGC
Matrix metalloproteinase-9, sequence (P14780 whole entry, the tested form may be a part): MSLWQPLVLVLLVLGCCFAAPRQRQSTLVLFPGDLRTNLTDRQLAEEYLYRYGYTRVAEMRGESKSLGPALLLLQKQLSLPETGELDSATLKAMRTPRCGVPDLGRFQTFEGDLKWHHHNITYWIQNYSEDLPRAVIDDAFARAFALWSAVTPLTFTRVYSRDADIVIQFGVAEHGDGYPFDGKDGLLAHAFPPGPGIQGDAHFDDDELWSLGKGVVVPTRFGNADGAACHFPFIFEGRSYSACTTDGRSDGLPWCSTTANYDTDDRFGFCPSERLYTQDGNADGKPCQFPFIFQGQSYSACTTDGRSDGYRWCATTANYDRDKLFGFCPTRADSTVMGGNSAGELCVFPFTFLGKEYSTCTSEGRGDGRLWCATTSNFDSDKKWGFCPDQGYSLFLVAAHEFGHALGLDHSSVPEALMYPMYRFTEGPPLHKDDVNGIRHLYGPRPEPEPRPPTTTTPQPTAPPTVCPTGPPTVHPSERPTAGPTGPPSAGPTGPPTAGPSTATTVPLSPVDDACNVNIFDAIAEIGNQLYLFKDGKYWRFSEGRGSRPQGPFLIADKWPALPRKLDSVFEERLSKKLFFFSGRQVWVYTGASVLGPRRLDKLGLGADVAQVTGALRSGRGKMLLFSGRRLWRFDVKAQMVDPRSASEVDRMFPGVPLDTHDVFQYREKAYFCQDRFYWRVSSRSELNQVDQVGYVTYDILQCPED

Row | IC50 [1] [µM] | IC50 [2] [µM] | IC50 [3] [µM] | IC50 [4] [µM] | IC50 [5] [µM] | IC50 [6] [µM] | IC50 [7] [µM] | IC50 [8] [µM] | IC50 [9] [µM] | IC50 [10] [µM] | IC50 [11] [µM] | IC50 [12] [µM] | IC50 [13] [µM] | IC50 [14] [µM] | Structure (SMILES) | viability at 10 µM [15] [%] | viability at 10 µM [16] [%] | viability at 10 µM [17] [%]
1 | 0.125 | 12 | 15 | 0.027 | 10 | 0.088 | 10 | 12 | 0.0051 | 0.86 | 10 | 10 | 0.0021 | 12 | CNC(=O)[C@@H](NC(=O)[C@H](CCCc1ccccc1)[C@H](C)N(O)C=O)C(C)(C)C | – | – | –
2 | – | 15 | 10 | – | 0.1 | – | 15 | 15 | – | – | 0.5 | 12 | – | 15 | O=C(NCCC[C@@H](NS(=O)(=O)c1ccc(OCc2cc(Br)cc(Br)c2)cc1)C(=O)NO)OCc1ccccc1 | > 96 | > 96 | > 96
3 | > 200 | 12 | 10 | 0.0092 | 1 | 50 | 10 | 7 | 4.5 | 0.09 | 1 | 10 | 0.37 | 7 | Cc1cc(C#N)ccc1N1CCN(S(=O)(=O)N[C@H](CCCNC(=O)OCc2ccccc2)C(=O)NO)CC1 | > 96 | > 96 | > 96
4 | 346 | 7 | 5 | 0.04 | 12 | 100 | 7 | 5 | 24 | 1.5 | 10 | 7 | 5.4 | 5 | Cc1cc(C#N)ccc1N1CCN(S(=O)(=O)N2CSC[C@@H]2C(=O)NO)CC1 | > 96 | > 96 | > 96
